In the library only some 3.5% were active in any assay of this set; here they are far more common.
RGS4 inh = inhibitors of human RGS4; 0.45% of 310,000 active; HEK293 M3R/RGS4 inducible, Fluo-4 calcium flux; hits give high values; triggered by carbachol at its EC20; AID 463165; P49798; B-score at 10 µM;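 active = B-score, a plate-corrected calcium signal, over three deviations above library mean, with baseline fluorescence within five deviations of library mean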;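 also: RGS4 expression induced by doxycycline in cells with stable M3 receptor; B-score is computed from the integrated fluorescence ratio over baseline after carbachol; higher B-score means a larger calcium signal and so more RGS4 inhibition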
Target sequence (P49798 whole entry, looked up): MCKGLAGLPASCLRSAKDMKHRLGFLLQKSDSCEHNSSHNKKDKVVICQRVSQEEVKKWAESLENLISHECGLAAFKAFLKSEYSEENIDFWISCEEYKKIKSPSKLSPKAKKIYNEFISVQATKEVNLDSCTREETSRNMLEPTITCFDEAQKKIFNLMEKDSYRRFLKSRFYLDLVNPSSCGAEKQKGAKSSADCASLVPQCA
RGS4 act = RGS4 potentiation or activation; HEK293 M3R/inducible RGS4, carbachol calcium flux Fluo4; hits give low values; 0.92% of 310,000 active; B-score at 10 µM; AID 463111;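 active = B-score of the integrated calcium signal more than 4 SD below the library mean, with starting fluorescence not abnormally high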;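 also: negative B-score means reduced calcium response which marks RGS4 activation or potentiation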
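test system = HEK293 cells with stable M3R and inducible RGS4 | schedule = recording 10 s baseline at 1 Hz, 100 s post-agonist | technique = Fluo4-AM (2 µM) calcium-flux fluorescence, kinetic read | measure = Agonist-evoked peak-minus-minimum fluorescence over baseline, integrated ratio, B score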
MrgX1 antagonist = human MrgX1 receptor antagonism, primary screen; Q96LB2; 1.3% of 310,000 active; AID 588676; MRGX1-HEK293 calcium flux, Fluo-4, BAM8-22 antagonism; hits give low values; B-score at 10 µM;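 active = calcium-response B-score plate-corrected more than 3 library SD below zero, starting fluorescence within 5 deviations, no agonist response on first addition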;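 also: peak minus trough fluorescence over baseline after final BAM8-22 challenge near maximal dose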
Target sequence (Q96LB2 whole entry, looked up): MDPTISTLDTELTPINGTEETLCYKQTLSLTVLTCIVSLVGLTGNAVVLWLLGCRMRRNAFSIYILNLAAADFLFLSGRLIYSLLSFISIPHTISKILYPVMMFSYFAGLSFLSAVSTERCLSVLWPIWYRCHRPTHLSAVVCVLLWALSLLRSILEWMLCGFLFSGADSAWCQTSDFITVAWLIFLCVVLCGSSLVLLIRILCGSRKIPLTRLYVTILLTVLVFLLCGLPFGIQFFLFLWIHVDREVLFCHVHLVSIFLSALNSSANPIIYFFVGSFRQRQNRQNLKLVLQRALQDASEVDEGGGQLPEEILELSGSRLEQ
MrgX1 ag = human MrgX1 receptor agonism, primary screen; MrgX1-HEK293 cells, Fluo-4 calcium fluorescence, agonist mode; hits give high values; B-score at 10 µM; 0.44% of 310,000 active; AID 588627;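 active = calcium response B-score plate-corrected fluorescence ratio at least 3 library SD, with starting fluorescence B-score inside 5 SD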
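Material: MrgX1-expressing HEK293 cells / Dosing: compound as first of three additions / Incubation: overnight seeding, then 1 h dark dye loading / Signal: Fluo-4 NW calcium fluorescence / Evaluation: B-scored fluorescence response ratio / Benchmarks: positive and negative control wells on each plate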
MrgX1 PAM = human MrgX1 positive allosteric modulation, primary screen; Q96LB2; MrgX1-HEK293, Fluo-4 calcium flux, FDSS; hits give high values; B-score at 10 µM; 0.63% of 310,000 active; AID 588675;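 active = plate-corrected calcium response at least 3 library SD above typical, normal starting fluorescence, not activating the receptor alone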;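 also: compound read alongside a low EC10 to EC30 dose of BAM8-22 agonist; peak minus trough fluorescence over baseline measured at the second addition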
RGS4 block valid = RGS4 inhibitor validation. shares compounds with RGS4 inh. HEK293 M3R/RGS4, carbachol calcium Fluo-4 fluorescence; carbachol added at its EC20; 0 = buffer wells, 100 = carbachol control. calcium response, % at 10 µM. 65% of 1,700 active. AID 492999;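 active = duplicate-averaged calcium response above the buffer-only control mean plus 5 SD of those controls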;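 also: integrated fluorescence ratio F max minus min over baseline F0; higher response in RGS4-induced cells means RGS4 inhibition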
M3R Ca ctr = checks RGS4 inhibitor effects in non-induced HEK293 M3R cells | shares compounds with RGS4 inh | carbachol calcium Fluo-4; submaximal (EC20) carbachol stimulus; buffer wells 0%, carbachol control wells 100% | activity (percent), % at 10 µM | 20% of 1,900 active | AID 493000; call rule not given here;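 also: RGS4 induction absent so cells express M3R without RGS4; higher means more calcium signal and flags a non-specific hit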
M3R basal Ca ctr = second RGS4 inhibitor counter-screen in uninduced cells lacking carbachol. HEK293 M3R/RGS4 non-induced, Fluo-4 calcium, no carbachol; normalised: buffer wells 0%, carbachol wells 100%. 22% of 1,900 active. shares compounds with RGS4 inh. calcium response (agonist-mode artifact), % at 10 µM;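 active = duplicate-averaged calcium rise in uninduced cells above buffer wells' mean plus 5 SD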
Hits are given with their value.

`CCc1cccc2c(C(=O)CN3C(=O)NC(C)(c4cccc5ccccc45)C3=O)c[nH]c12` (stereo not drawn) gave RGS4 inh 11, RGS4 act inactive, MrgX1 antagonist inactive, MrgX1 ag inactive, MrgX1 PAM inactive, RGS4 block valid inactive, M3R Ca ctr inactive and M3R basal Ca ctr inactive.
`COc1ccc(Oc2ncccc2[N+](=O)[O-])cc1` gave RGS4 inh 13, RGS4 act inactive, MrgX1 antagonist inactive, MrgX1 ag inactive, MrgX1 PAM inactive, RGS4 block valid inactive, M3R Ca ctr inactive and M3R basal Ca ctr inactive.
COc1ccc(CCc2nnc(CCC(=O)NCc3cc(C(C)C)no3)o2)cc1 was read as RGS4 inh inactive, RGS4 act inactive, MrgX1 antagonist inactive, MrgX1 ag inactive and MrgX1 PAM inactive.
Screening Cc1c(CCOC(=O)c2ccc([N+](=O)[O-])cc2)sc[n+]1CC(=O)c1ccccc1 returned RGS4 inh inactive, RGS4 act inactive, MrgX1 antagonist inactive, MrgX1 ag inactive and MrgX1 PAM inactive.
`O=C(CCn1c(=O)oc2ccccc21)Nc1cccc(Br)c1` gave RGS4 inh inactive, RGS4 act inactive, MrgX1 antagonist inactive, MrgX1 ag inactive and MrgX1 PAM inactive.
`Cc1ccc(-c2nc3ccccc3nc2-c2ccccc2)cc1` gave RGS4 inh inactive, RGS4 act inactive, MrgX1 antagonist inactive, MrgX1 ag inactive and MrgX1 PAM inactive.
`COc1cc(/C=C2\S/C(=N/S(=O)(=O)Cc3ccccc3)NC2=O)c([N+](=O)[O-])cc1OC` gave RGS4 inh inactive, RGS4 act inactive, MrgX1 antagonist inactive, MrgX1 ag inactive, MrgX1 PAM inactive, RGS4 block valid inactive, M3R Ca ctr inactive and M3R basal Ca ctr inactive.
Screening CCOC(=O)C1=C(C)Nc2nc(=S)[nH]n2C1c1ccc(Cl)cc1 (stereo not drawn) returned RGS4 inh 9.2, RGS4 act inactive, RGS4 block valid 14%, M3R Ca ctr 35% and M3R basal Ca ctr 18%.
`CCOc1cc(/C=C2\C(=O)ON=C2c2ccccc2)ccc1OC` gave RGS4 inh 25, RGS4 act inactive, MrgX1 antagonist inactive, MrgX1 ag inactive, MrgX1 PAM inactive, RGS4 block valid 32%, M3R Ca ctr inactive and M3R basal Ca ctr 50%.
`O=c1nc(N2CCCC2)nc(Nc2ccccc2)[nH]1` gave RGS4 inh inactive, RGS4 act inactive, MrgX1 antagonist inactive, MrgX1 ag inactive, MrgX1 PAM inactive, RGS4 block valid inactive, M3R Ca ctr inactive and M3R basal Ca ctr inactive.
For O=C(/C=C/c1cccnc1)c1ccccc1O the results were RGS4 inh 8.8, RGS4 act inactive, MrgX1 antagonist inactive, MrgX1 ag inactive, MrgX1 PAM inactive, RGS4 block valid 37%, M3R Ca ctr 63% and M3R basal Ca ctr 8.5%.
For COCCn1c(-c2cccc([N+](=O)[O-])c2)nc2c1c(=O)[nH]c(=O)n2Cc1ccccc1 the results were RGS4 inh inactive, RGS4 act inactive, MrgX1 antagonist inactive, MrgX1 ag inactive and MrgX1 PAM inactive.
Screening O=C(c1cc(COc2ccc3c(c2)CCCC3)on1)N1CCCC1 returned RGS4 inh inactive, RGS4 act inactive, MrgX1 antagonist inactive, MrgX1 ag inactive and MrgX1 PAM inactive.
Cc1ccc(-n2nc3c(=O)n(CC(=O)NCc4cccs4)nc(C)c3c2C)cc1 was read as RGS4 inh 4.9, RGS4 act inactive, MrgX1 antagonist inactive, MrgX1 ag inactive, MrgX1 PAM inactive, RGS4 block valid inactive, M3R Ca ctr inactive and M3R basal Ca ctr inactive.
For O=C1CN(C(=O)CNCc2ccccc2)c2ccccc2N1 the results were RGS4 inh inactive, RGS4 act inactive, MrgX1 antagonist inactive, MrgX1 ag inactive and MrgX1 PAM inactive.
`N#Cc1c(-c2ccccc2)c(-c2ccccc2)nn(CC(=O)NNC(=O)Nc2ccc(Cl)c(Cl)c2)c1=O` gave RGS4 inh 6.52, RGS4 act inactive, MrgX1 antagonist inactive, MrgX1 ag inactive, MrgX1 PAM inactive, RGS4 block valid 27.5%, M3R Ca ctr inactive and M3R basal Ca ctr inactive.
For Cc1cc2cc(C=C(C#N)C#N)c(Cl)nc2cc1C the results were RGS4 inh 5.9, RGS4 act inactive, MrgX1 antagonist inactive, MrgX1 ag 36, MrgX1 PAM inactive, RGS4 block valid 14%, M3R Ca ctr inactive and M3R basal Ca ctr 25%.
COC(=O)/C=c1\sc2ncnn2c1=O was read as RGS4 inh 11, RGS4 act inactive, MrgX1 antagonist inactive, MrgX1 ag inactive, MrgX1 PAM inactive, RGS4 block valid inactive, M3R Ca ctr inactive and M3R basal Ca ctr inactive.
For Cc1ccc[n+](C2C(c3ccc([N+](=O)[O-])cc3)C(C#N)=C([S-])NC2(O)C2CC2)c1 (stereo not drawn) the results were RGS4 inh inactive, RGS4 act inactive, MrgX1 antagonist inactive, MrgX1 ag inactive and MrgX1 PAM inactive.
CCCN(C(=O)c1ccco1)c1nnc(-c2cccc(C)c2)s1 was read as RGS4 inh inactive, RGS4 act inactive, MrgX1 antagonist inactive, MrgX1 ag inactive and MrgX1 PAM inactive.
`COc1ccc(/C=C(\CC(=O)O)c2nc3ccccc3s2)cc1O` gave RGS4 inh inactive, RGS4 act inactive, MrgX1 antagonist inactive, MrgX1 ag inactive and MrgX1 PAM inactive.
For O=C(CNc1ccc2ccccc2c1)N/N=C/c1cc2ccccc2nc1Cl the results were RGS4 inh inactive, RGS4 act inactive, MrgX1 antagonist inactive, MrgX1 ag inactive, MrgX1 PAM inactive, M3R Ca ctr inactive and M3R basal Ca ctr inactive.
`COc1ccc(C(=O)N/C(=C\c2ccccc2)C(=O)NCc2cccnc2)cc1` gave RGS4 inh inactive, RGS4 act inactive, MrgX1 antagonist inactive, MrgX1 ag inactive, MrgX1 PAM inactive, RGS4 block valid inactive, M3R Ca ctr inactive and M3R basal Ca ctr inactive.
For CC(=C/c1ccccc1)/C=N/n1c(-c2ccncc2)n[nH]c1=S the results were RGS4 inh 5.1, RGS4 act inactive, MrgX1 antagonist inactive, MrgX1 ag inactive, MrgX1 PAM inactive, RGS4 block valid 16%, M3R Ca ctr inactive and M3R basal Ca ctr inactive.
`O=[N+]([O-])/C=C\c1ccc(N2CCOCC2)cc1` gave RGS4 inh 35, RGS4 act inactive, MrgX1 antagonist inactive, MrgX1 ag 41, MrgX1 PAM inactive, RGS4 block valid 88%, M3R Ca ctr 94% and M3R basal Ca ctr 35%.
